Hits are enriched below; roughly 3.5% of the tested compounds scored in any of these assays.
MrgX1 antag = antagonists of human MrgX1 receptor. Q96LB2. 310,000 tested, 1.3% active. B-score at 10 µM. MRGX1-HEK293 calcium flux, Fluo-4, BAM8-22 antagonism; hits give low values. AID 588676;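 active means calcium-response B-score plate-corrected more than 3 library SD below zero, starting fluorescence within 5 deviations, no agonist response on first addition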;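 further: peak minus trough fluorescence over baseline after final BAM8-22 challenge near maximal dose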
Target sequence (Q96LB2 whole entry, looked up): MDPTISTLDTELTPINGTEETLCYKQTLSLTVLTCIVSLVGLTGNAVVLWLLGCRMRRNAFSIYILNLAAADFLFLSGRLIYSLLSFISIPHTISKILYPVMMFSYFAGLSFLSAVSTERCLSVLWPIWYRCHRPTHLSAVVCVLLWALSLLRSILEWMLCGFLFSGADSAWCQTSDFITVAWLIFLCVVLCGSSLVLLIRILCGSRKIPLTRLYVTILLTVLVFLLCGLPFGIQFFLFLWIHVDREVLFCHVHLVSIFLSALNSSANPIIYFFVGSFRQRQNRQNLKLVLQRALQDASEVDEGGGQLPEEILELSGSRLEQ
MrgX1 allo act = human MrgX1 positive allosteric modulation, primary screen | Q96LB2 | MrgX1-HEK293, Fluo-4 calcium flux, FDSS; hits give high values | B-score at 10 µM | 310,000 tested, 0.63% active;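 active means plate-corrected calcium response at least 3 library SD above typical, normal starting fluorescence, not activating the receptor alone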;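 further: compound read alongside a low EC10 to EC30 dose of BAM8-22 agonist; peak minus trough fluorescence over baseline measured at the second addition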
RGS4 pot = potentiators or activators of RGS4; HEK293 M3R/inducible RGS4, carbachol calcium flux Fluo4; hits give low values; B-score at 10 µM; 310,000 tested, 0.92% active;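 active means B-score of the integrated calcium signal more than 4 SD below the library mean, with starting fluorescence not abnormally high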;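 further: negative B-score means reduced calcium response which marks RGS4 activation or potentiation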
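System – HEK293 FlpIn-TREx cells, stable M3R, doxycycline-inducible RGS4 · Reagent – ECmax carbachol challenge · Times – compound preincubation 20 min at room temperature before agonist · Technique – Fluo4 fluorescence kinetic imaging of calcium · Measure – B score of integrated Fluo4 ratio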
MrgX1 agonist = agonists of human MrgX1 receptor | Q96LB2 | MrgX1-HEK293 cells, Fluo-4 calcium fluorescence, agonist mode; hits give high values | B-score at 10 µM | 310,000 tested, 0.44% active | AID 588627;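 active means calcium response B-score plate-corrected fluorescence ratio at least 3 library SD, with starting fluorescence B-score inside 5 SD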
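Assay system: stable human MrgX1 HEK293 cell line. Quantity: 15,000 cells per well. Schedule: cells plated overnight, dye loaded 0.5 h 37 °C, 0.5 h room temperature. Detection: Fluo-4 NW calcium-flux fluorescence, kinetic read. Read-out basis: peak-minus-minimum fluorescence over baseline, converted to B scores. Control set: positive and negative control wells on each plate.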
RGS4 block = inhibitors of human RGS4 | HEK293 M3R/RGS4 inducible, Fluo-4 calcium flux; hits give high values; triggered by carbachol at its EC20 | B-score at 10 µM | 310,000 tested, 0.45% active | AID 463165;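 active means B-score, a plate-corrected calcium signal, over three deviations above library mean, with baseline fluorescence within five deviations of library mean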;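 further: RGS4 expression induced by doxycycline in cells with stable M3 receptor; B-score is computed from the integrated fluorescence ratio over baseline after carbachol; higher B-score means a larger calcium signal and so more RGS4 inhibition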
Target sequence (P49798 whole entry, looked up): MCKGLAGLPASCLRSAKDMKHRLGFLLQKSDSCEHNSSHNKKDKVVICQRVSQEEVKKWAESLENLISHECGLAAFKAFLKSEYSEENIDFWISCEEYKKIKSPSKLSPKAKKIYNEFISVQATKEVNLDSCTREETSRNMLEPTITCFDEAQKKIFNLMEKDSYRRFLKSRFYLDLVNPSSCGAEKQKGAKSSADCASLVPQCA
The depositor's hits bear a star; i = inactive; . = no result given.

SMILES | MrgX1 antag | MrgX1 allo act | RGS4 pot | MrgX1 agonist | RGS4 block
Cc1nc(-c2nc(-c3c(C(=O)NNC(=O)c4ccc(Cl)cc4)noc3C)cs2)cs1 | i | i | i | i | i
CCc1ccc(NC(=O)c2ccccc2Br)cc1 | i | i | i | i | i
CCc1ccc2nc3sc(C(=O)N4CCc5ccccc54)c(N)c3cc2c1 | -7.66* | i | i | i | i
CCCCCCN1N=C(C)C(C(=O)c2ccc(Cl)cc2)C1=O (stereo not given) | i | i | i | 66.4* | i
COCCNC(=S)NNc1ccccc1[N+](=O)[O-] | -5.12* | i | i | i | i
Cc1ccn(CCC(=O)Nc2ccc(-c3ccno3)cc2)n1 | i | i | i | i | i
Cn1cc(C(=O)N/N=C/C2=C(N3CCOCC3)C(=C\c3ccccc3)/CC2)ccc1=O | i | i | i | i | i
CS(=O)(=O)N(CC(=O)N1CCCC1)c1ccccc1Br | i | i | i | i | i
O=S(=O)(NCC1(N2CCOCC2)CCCCC1)c1ccccc1Cl | i | i | i | i | i
Cc1ccc(C)c(NC(=O)c2ccccc2NC(=O)C2CCCO2)c1 (stereo not given) | i | i | i | i | i
COc1ccc(C(CNC(=O)C(=O)Nc2ccc3c(c2)OCO3)N2CCN(C)CC2)cc1 (stereo not given) | -6.15* | i | i | i | i
COC(=O)c1c(-c2ccc(OC)cc2)oc2ccc(-c3ccc(OC)nc3)cc12 | i | i | i | i | i
CCCNC(=O)NNC(=O)c1ccc(F)cc1 | i | i | i | i | i
COC(=O)[C@@]1(Cc2ccc(OC)cc2)[C@H]2c3cc(C(=O)N4CCCC4)n(Cc4c(CO)[nH]cc(C)c4=O)c3C[C@H]2CN1C(=O)c1ccccc1 | -5.6* | i | i | i | i
CC(=O)Nc1sc2c(c1-c1nc3ccccc3s1)CCN(C(C)C)C2 | i | i | . | 27.5* | .
Cc1cccc(C(=O)Nc2ccc(C(=O)/C=C/c3ccncc3)cc2)c1 | i | 10.6* | i | i | i
CCOC(=O)N1CCN(C(=O)CSCC(=O)Nc2nc(-c3ccc(-c4ccccc4)cc3)cs2)CC1 | -6.44* | i | i | i | i
Cc1ccc(S(=O)(=O)N2CCOCC2)cc1NC(=O)COC(=O)CCOc1ccc(C(C)(C)C)cc1 | i | i | i | i | i
CCOc1cc(-c2nnc(NC(=O)c3ccco3)o2)cc(OCC)c1OCC | -4.87* | i | i | i | i
Cc1ccccc1Cc1ccc(Cl)nn1 | i | i | i | i | i
C/C(=C\c1ccccc1)C(=O)N1CCN(c2cccc(C(F)(F)F)c2)CC1 | -4.95* | i | i | i | i
CCn1cc(C(=O)NCCCN2CCCC(C)C2)c(=O)c2cc(S(=O)(=O)N3CCc4ccccc4C3)ccc21 (stereo not given) | i | i | -7.2* | i | i
Cc1ccc(Cl)cc1NC(=O)CC1NCCNC1=O (stereo not given) | i | i | i | i | i
CCOc1ccccc1NC(=O)CN(c1ccc(C)cc1)S(=O)(=O)c1c(C)n[nH]c1C | i | i | i | i | i
CCC(=O)Oc1cccc(C(=O)Nc2cccc(NC(=O)c3ccco3)c2)c1 | i | i | i | i | i
SMILES | MrgX1 antag | MrgX1 allo act | RGS4 pot | MrgX1 agonist | RGS4 block
O=[N+]([O-])c1ccc(NC(=S)NCCc2ccc(F)cc2)cc1 | i | i | i | 30.3* | i
CCCCn1c(-c2sccc2C)n[nH]c1=S | i | i | i | i | i
O=C(CN1CCCCCC1)Nc1ccccc1Oc1ccccc1 | i | i | -7.21* | i | i
COC(C[C@@H]1O[C@H]1C(=O)COCc1ccccc1)OC | i | i | i | i | i
CC(=O)NN1C(=O)/C(=C/c2ccc(Br)o2)SC1=S | i | 7.05* | i | i | i
O=C(NCc1ccc2c(c1)OCO2)C(=O)Nc1cc2c3c(c1)CC(=O)N3CCC2 | i | i | i | i | i
CS(=O)(=O)N(CC(=O)NCCSCc1ccco1)c1ccc(Cl)cc1 | i | i | i | i | i
CC(=O)NC(c1cccc([N+](=O)[O-])c1)c1c(OC(C)=O)ccc2ccccc12 (stereo not given) | i | i | i | i | i
Cc1ccc(N=C2SC(C(=O)Nc3ccc(OC(F)(F)F)cc3)C(N)=C2C(=O)Nc2c(C)cc(C)cc2C)cc1 (stereo not given) | i | 10.4* | . | i | .
Nc1ncnc2c1ncn2[C@@H]1O[C@H](CO)[C@@H](O)[C@H]1O | i | i | i | 26.5* | i
CC(C)(C)c1cc(C(=O)NNC(=O)Nc2ccccc2)n(Cc2ccccc2)n1 | -4.9* | i | i | i | i
Cc1cccc2c(=O)c(Br)c(C)n(Cc3ccccc3)c12 | i | i | i | i | i
O=c1ccnc(Sc2ncccc2[N+](=O)[O-])[nH]1 | -5.04* | i | i | i | i
CCN=C1SC(C(=O)Nc2cccc(C)c2)CC(=O)N1CC (stereo not given) | i | i | -7.41* | i | i
CN(C)C(/C=C/Nc1ccc(C#N)cc1)=C(C#N)C#N | -5.22* | i | i | i | i
Cc1cc(C)c2cc3c(N)c(C(=O)N4CCc5ccccc5C4)sc3nc2c1 | -8.46* | i | -7.96* | i | i
CCCc1nnc(NC(=O)C(=O)NCCN(CC)CC)s1 | . | . | -7.34* | . | i
Cc1ccc(-c2csc(Nc3ccc(C(=O)O)cc3)[n+]2Cc2ccccc2)cc1 | i | 9.1* | i | i | i
CCC(=O)Nc1nc(C)c(-c2csc(Nc3cccc(O)c3)n2)s1 | -5.4* | i | -7.29* | i | i
COC(=O)c1ccc2c(c1)C(C)(C)C(/C=C/c1ccccc1O)=[N+]2C | i | i | -7.25* | i | i
N#Cc1cnn2c3c(cnc12)C(=O)N1CCc2ccccc2C1C3 (stereo not given) | i | i | i | i | i
O/N=C/c1nc2cc(Cl)ccc2o1 | i | 9.43* | i | i | i
C/C(=N\OCc1nc2ccccc2c(=O)n1/N=C/c1cc([N+](=O)[O-])ccc1O)c1ccccc1 | i | 7.34* | i | i | i
S=c1[nH]ccn1-c1c(Cl)cccc1Cl | i | i | i | i | i
COc1ccc(N2C(=O)[C@@H]3[C@H](C2=O)[C@H]2c4ccccc4C=CN2[C@@H]3C(=O)Nc2ccccc2)cc1 | -7.13* | i | . | i | .
